Source: ChEMBL document CHEMBL5325402, “Exploration of novel hexahydropyrrolo[1,2-e]imidazol-1-one derivatives as antiviral agents against ZIKV and USUV” (Eur J Med Chem, 2023)
pEC50: −log10 of the molar value. Values after ≈ are worked out from the molar mass of the structure shown. Values joined by “and” are separate entries in the source; they are usually repeats but may differ in a detail not shown here. Equal entries are not always repeated. Active and inactive are the calls of the source. The rule behind the calls is not given here.

Columns and labels:
Zika virus [1] = test: Antiviral activity against ZIKV MR766 infected in African green monkey Vero cells assessed as viral growth inhibition at 11 to 100 uM pretreated with virus for 1 hr followed by infection of cells with compound treated-virus for 30 hrs by focus reduction assay; type: functional, organism-based; details: dose 11-100 µM, time 31.0 hrs
Outline: (§1)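 Screening focus reduction assay. Vero cells were seeded 1.2 × 10^4/well. ZIKV MR766 or USUV (MOI 0.02) was preincubated 1 h at 37 °C with 100, 33 or 11 μM compound, then added to cells for 30 h (ZIKV) or 20 h (USUV). Cells were fixed in acetone-methanol and immunostained with anti-flavivirus E 4G2 plus a peroxidase secondary. Foci counted microscopically; % infection versus DMSO-matched untreated wells. Medium contained 2% FBS.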

Usutu virus [2] = test: Antiviral activity against USUV 3345 isolate Arb276 infected in African green monkey Vero cells assessed as viral growth inhibition at 11 to 100 uM pretreated with virus for 1 hr followed by infection of cells with compound treated-virus for 20 hrs by focus reduction assay; type: functional, organism-based; details: dose 11-100 µM, time 21.0 hrs; outline: as §1
Usutu virus [3] = test: Antiviral activity against USUV 3345 isolate Arb276 infected in African green monkey Vero cells assessed as reduction in viral replication pretreated with virus for 1 hr followed by infection of cells with compound treated-virus for 20 hrs by focus reduction assay; type: functional, organism-based
Zika virus [4] = test: Antiviral activity against ZIKV MR766 infected in African green monkey Vero cells assessed as reduction in viral replication pretreated with virus for 1 hr followed by infection of cells with compound treated-virus for 30 hrs by focus reduction assay; type: functional, organism-based
[5] = Cytotoxicity against African green monkey Vero cells infected with USUV 3345 isolate Arb276 pretreated with virus for 1 hr followed by infection of cells with compound treated-virus for 20 hrs by MTS assay; type: toxicity, cell-based; details: chlorocebus sabaeus
Outline: (§2)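 MTS viability assay. Cells were treated under the same conditions as the antiviral assays. Absorbance was expressed as % of medium-only cells, and CC50 was derived from the curve. Seeding densities were 1.2 × 10^4/well for Vero, 1.3 × 10^4/well for A549 and 1.6 × 10^4/well for Huh7. DMEM with 2% FBS.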

[6] = Cytotoxicity against African green monkey Vero cells infected with ZIKV MR766 pretreated with virus for 1 hr followed by infection of cells with compound treated-virus for 30 hrs by MTS assay; type: toxicity, cell-based; details: chlorocebus sabaeus; outline: as §2
[7] = Selectivity index, ratio of CC50 for African green monkey Vero cells infected with ZIKV MR766 to EC50 for ZIKV MR766 infected in African green monkey Vero cells; type: toxicity, cell-based; details: read-out: Ratio CC50/EC50
[8] = Selectivity index, ratio of CC50 for African green monkey Vero cells infected with USUV 3345 isolate Arb276 to EC50 for USUV 3345 isolate Arb276 infected in African green monkey Vero cells; type: toxicity, cell-based; details: read-out: Ratio CC50/EC50
Zika virus [9] = test: Antiviral activity against ZIKV HPF2013 infected in African green monkey Vero cells assessed as reduction in viral replication pretreated with virus for 1 hr followed by infection of cells with compound treated-virus for 30 hrs by focus reduction assay; type: functional, organism-based
[10] = Cytotoxicity against African green monkey Vero cells infected with ZIKV HPF2013 pretreated with virus for 1 hr followed by infection of cells with compound treated-virus for 30 hrs by MTS assay; type: toxicity, cell-based; details: chlorocebus sabaeus; outline: as §2
[11] = Selectivity index, ratio of CC50 for African green monkey Vero cells infected with ZIKV HPF2013 to EC50 for ZIKV HPF2013 infected in African green monkey Vero cells; type: toxicity, cell-based; details: read-out: Ratio CC50/EC50
[12] = Solubility in i-propanol at 25 degreeC; type: physicochemical
[13] = Solubility in DMSO at 25 degreeC; type: physicochemical
[14] = Aqueous solubility in deionized water containing 1.38% DMSO; type: physicochemical
Usutu virus [15] = test: Antiviral activity against USUV 3345 isolate Arb276 infected in human A549 cells assessed as reduction in viral replication pretreated with virus for 1 hr followed by infection of cells with compound treated-virus for 20 hrs by focus reduction assay; type: functional, organism-based; details: Usutu virus, 3345, A549
Outline: (§3)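 Dose-response: serial dilutions (100 to 0.13 μM) preincubated 1 h at 37 °C with virus (MOI 0.02), then added to cells for 20 h (USUV) or 30 h (ZIKV) in 2% FBS DMEM. Cells per well: Vero 1.2 × 10^4, A549 1.3 × 10^4, Huh7 1.6 × 10^4. Foci immunostained and counted. EC50/EC90 fitted by variable-slope sigmoidal curve, mean of three independent experiments.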

Zika virus [16] = test: Antiviral activity against ZIKV MR766 infected in human A549 cells assessed as reduction in viral replication pretreated with virus for 1 hr followed by infection of cells with compound treated-virus for 30 hrs by focus reduction assay; type: functional, organism-based; outline: as §3
Usutu virus [17] = test: Antiviral activity against USUV 3345 isolate Arb276 infected in human Huh-7 cells assessed as reduction in viral replication pretreated with virus for 1 hr followed by infection of cells with compound treated-virus for 20 hrs by focus reduction assay; type: functional, organism-based; details: Usutu virus, 3345, Huh-7; outline: as §3
Zika virus [18] = test: Antiviral activity against ZIKV MR766 infected in human Huh-7 cells assessed as reduction in viral replication pretreated with virus for 1 hr followed by infection of cells with compound treated-virus for 30 hrs by focus reduction assay; type: functional, organism-based; outline: as §3
[19] = Cytotoxicity against human A549 cells infected with USUV 3345 isolate Arb276 pretreated with virus for 1 hr followed by infection of cells with compound treated-virus for 20 hrs by MTS assay; type: toxicity, cell-based; outline: as §2
[20] = Cytotoxicity against human A549 cells infected with ZIKV MR766 pretreated with virus for 1 hr followed by infection of cells with compound treated-virus for 30 hrs by MTS assay; type: toxicity, cell-based; outline: as §2
[21] = Cytotoxicity against human Huh-7 cells infected with USUV 3345 isolate Arb276 pretreated with virus for 1 hr followed by infection of cells with compound treated-virus for 20 hrs by MTS assay; type: toxicity, cell-based; outline: as §2
[22] = Cytotoxicity against human Huh-7 cells infected with ZIKV MR766 pretreated with virus for 1 hr followed by infection of cells with compound treated-virus for 30 hrs by MTS assay; type: toxicity, cell-based; outline: as §2
Zika virus [23] = test: Antiviral activity against ZIKV MR766 infected in African green monkey Vero cells assessed as viral growth inhibition at 33 uM pretreated with virus for 1 hr followed by infection of cells with compound treated-virus for 30 hrs by focus reduction assay relative to control; type: functional; details: time 31 hrs
Outline: (§4)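 Virus (MOI 0.02) preincubated with compound 1 h at 37 °C, then mixture put on Vero cells (1.2 × 10^4/well, seeded the day before) in DMEM with 2% FBS for 30 h (ZIKV) or 20 h (USUV) at 37 °C. Fixed in cold acetone-methanol, foci immunostained with anti-flavivirus E 4G2 antibody and counted. % infection is relative to DMSO-treated wells. Screen used 100, 33 and 11 μM.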

Usutu virus [24] = test: Antiviral activity against USUV 3345 isolate Arb276 infected in African green monkey Vero cells assessed as viral growth inhibition at 33 uM pretreated with virus for 1 hr followed by infection of cells with compound treated-virus for 20 hrs by focus reduction assay relative to control; type: functional; details: Usutu virus, 3345, Vero, time 21 hrs; outline: as §4

With `O=C1[C@@H]2CCCN2[C@@H](Cc2ccc(O)cc2)N1c1ccc([N+](=O)[O-])cc1` as the molecule, how does the Activity (Zika virus [1]) read?
Its Activity is “inactive”.

What about the Activity (Usutu virus [2]) of the same molecule?
The Activity was “inactive”.

With `COc1cc([C@H]2N(Nc3ccc([N+](=O)[O-])cc3)C(=O)[C@@H]3CCCN32)ccc1O` as the molecule, how does the Activity (Zika virus [1]) read?
Its Activity is “inactive”.

And the Activity (Usutu virus [2])?
Its Activity is “inactive”.

Which results are given for `COc1ccc(C[C@H]2N(Nc3ccc([N+](=O)[O-])cc3)C(=O)[C@@H]3CCCN32)cc1OC`?
Activity (Zika virus [1]): inactive; Activity (Usutu virus [2]): inactive

With `C=C1/C(=C\C=C2/CCC[C@]3(C)[C@@H]([C@H](C)/C=C/C=C/C(O)(CC)CC)CC[C@@H]23)C[C@@H](O)C[C@@H]1O` [SEOCALCITOL] as the molecule, how does the pEC50 (Usutu virus [3]; vero) read?
Its pEC50 is 5.67 and 5.00.

And the pEC50 (Zika virus [4])?
Its pEC50 is 5.12.

What about the CC50 at 21 h [5] of the same molecule?
The CC50 at 21 h was 11.9 µM.

And the CC50 at 31 h [6]?
The CC50 at 31 h was 11 µM.

What about the selectivity ratio [7] of the same molecule?
Its selectivity ratio is 1.5.

What about the selectivity ratio [8] of the same molecule?
Its selectivity ratio is 6.

And the pEC50 (Zika virus [9])?
Its pEC50 is 5.55.

What about the CC50 at 31 h [10] of the same molecule?
The CC50 at 31 h was 11 µM.

What about the selectivity ratio [11] of the same molecule?
The selectivity ratio was 3.9.

Which solubility [12] does the source give for `COc1cc([C@H]2N(c3ccc([N+](=O)[O-])cc3)C(=O)[C@@H]3CCCN32)ccc1O` here?
Its solubility is 1170 µg/mL (≈ 3.17 mM).

What about the solubility [13] of the same molecule?
Its solubility is 37.5 mg/mL (≈ 102 mM).

And the solubility [14]?
The solubility was 518 µg/mL (≈ 1.4 mM).

What does the source list for `O=C1[C@@H]2CCCN2[C@@H](Cc2ccc(O)c(O)c2)N1c1ccc([N+](=O)[O-])cc1`?
Activity (Zika virus [1]): inactive; Activity (Usutu virus [2]): inactive

Which Activity (Zika virus [1]) does the source give for `O=C1[C@@H]2CCCN2[C@@H](c2cccc(O)c2)N1c1ccc([N+](=O)[O-])cc1` here?
Its Activity is “inactive”.

What about the Activity (Usutu virus [2]) of the same molecule?
The Activity was “inactive”.

For `O=C1[C@@H]2CCCN2[C@@H](c2ccco2)N1Nc1ccc([N+](=O)[O-])cc1`, which Activity (Zika virus [1]) is on record?
Its Activity is “inactive”.

And the Activity (Usutu virus [2])?
The Activity was “inactive”.

For `COc1ccc([C@H]2N(c3ccc([N+](=O)[O-])cc3)C(=O)[C@@H]3CCCN32)cc1OC`, which Activity (Zika virus [1]) is on record?
Its Activity is “inactive”.

And the Activity (Usutu virus [2])?
Its Activity is “inactive”.

With `CCN(CC)CCCC(C)Nc1ccnc2cc(Cl)ccc12` (stereo unspecified) [CHLOROQUINE] as the molecule, how does the pEC50 (Usutu virus [3]; Usutu virus, 3345, Vero) read?
Its pEC50 is 5.08.

And the EC90 (Usutu virus [3]; Usutu virus, 3345, Vero, time 21 hrs)?
The EC90 was 28.2 µM.

What about the pEC50 (Zika virus [4]) of the same molecule?
Its pEC50 is 5.82.

And the EC90 (Zika virus [4]; time 31 hrs)?
Its EC90 is 5.77 µM.

And the pEC50 (Usutu virus [15])?
The pEC50 was 5.37.

What about the EC90 (Usutu virus [15]; time 21 hrs) of the same molecule?
Its EC90 is 60.1 µM.

What about the pEC50 (Zika virus [16]) of the same molecule?
Its pEC50 is 5.22.

What about the EC90 (Zika virus [16]; time 31 hrs) of the same molecule?
Its EC90 is 50.3 µM.

What about the pEC50 (Usutu virus [17]) of the same molecule?
Its pEC50 is 5.32.

What about the EC90 (Usutu virus [17]; time 21 hrs) of the same molecule?
Its EC90 is 11.8 µM.

What about the pEC50 (Zika virus [18]; MR766, Huh-7) of the same molecule?
Its pEC50 is 6.02.

And the EC90 (Zika virus [18]; MR766, Huh-7, time 31 hrs)?
Its EC90 is 2360 nM.

What about the CC50 at 21 h [5] of the same molecule?
The CC50 at 21 h was 115 µM.

And the CC50 at 31 h [6]?
The CC50 at 31 h was 136 µM.

And the CC50 at 21 h [19]?
Its CC50 at 21 h is 144 µM.

What about the CC50 at 31 h [20] of the same molecule?
The CC50 at 31 h was 80.5 µM.

What about the CC50 at 21 h [21] of the same molecule?
Its CC50 at 21 h is 75.5 µM.

What about the CC50 at 31 h [22] of the same molecule?
Its CC50 at 31 h is 58.5 µM.

With `O=C1[C@@H]2CCCN2[C@@H](c2ccco2)N1Nc1ccccc1` as the molecule, how does the inhibition at 33 µM (Zika virus [23]) read?
The inhibition at 33 µM was under 50%.

And the inhibition at 33 µM (Usutu virus [24])?
The inhibition at 33 µM was under 50%.

What does the source list for `COc1cc(C[C@H]2N(c3ccc([N+](=O)[O-])cc3)C(=O)[C@@H]3CCCN32)ccc1O`?
Activity (Zika virus [1]): inactive; Activity (Usutu virus [2]): inactive

With `COc1cc([C@H]2N(Nc3ccccc3)C(=O)[C@@H]3CCCN32)ccc1O` as the molecule, how does the inhibition at 33 µM (Zika virus [23]) read?
The inhibition at 33 µM was under 50%.

What about the inhibition at 33 µM (Usutu virus [24]) of the same molecule?
Its inhibition at 33 µM is under 50%.

Which results are given for `O=C1[C@@H]2CCCN2[C@@H](c2ccc(O)c(O)c2)N1c1ccc([N+](=O)[O-])cc1`?
Activity (Zika virus [1]): inactive; Activity (Usutu virus [2]): inactive

Which Activity (Zika virus [1]) does the source give for `COc1ccc([C@H]2N(c3ccc([N+](=O)[O-])cc3)C(=O)[C@@H]3CCCN32)cc1O` here?
The Activity was “inactive”.

And the Activity (Usutu virus [2])?
Its Activity is “inactive”.

For `COc1ccc(C[C@H]2N(c3ccc([N+](=O)[O-])cc3)C(=O)[C@@H]3CCCN32)cc1O`, which Activity (Zika virus [1]) is on record?
Its Activity is “inactive”.

And the Activity (Usutu virus [2])?
The Activity was “inactive”.
